Laboratory results reported in ChEMBL document CHEMBL1773023, “Potent and selective phosphopeptide mimetic prodrugs targeted to the Src homology 2 (SH2) domain of signal transducer and activator of transcription 3” (J Med Chem, 2011).
Active and inactive are the calls of the source. The calls are words filed in the database; no cut-off is given here.

Legend:
[1] = target: Baculoviral IAP repeat-containing protein 5 (Homo sapiens) (UniProt O15392); test: Inhibition of survivin in human MDA-MB-468 cells at 5 uM after up to 48 hrs by Western blotting; assay type: cell-based
[2] = target: G1/S-specific cyclin-D1 (Homo sapiens) (UniProt P24385); test: Inhibition of Cyclin D1 in human HCC-827 cells at 5 uM after up to 24 hrs by Western blotting; assay type: cell-based
[3] = Cytotoxicity against human NCI-H528 cells assessed as cell growth inhibition at 5 to 10 uM after 72 hrs by MTT assay; assay type: functional
In short: (§1)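 Cell lines with constitutive Stat3 phosphorylation (melanoma, NSCLC) exposed to prodrug at 5–10 μM. Percent growth inhibition recorded.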

MeWo = test: Cytotoxicity against human MeWo cells assessed as cell growth inhibition at 5 to 10 uM after 72 hrs by MTT assay; assay type: functional; in short: as §1
[4] = target: T1, Signal transducer and activator of transcription 3 (Homo sapiens, UniProt P40763); test: Inhibition of SH2 domain of Stat3 constitutive phosphorylation at Tyr705 in human MDA-MB-468 cells at 5 uM after 2 hrs by fluorescence immunohistochemical analysis; assay type: cell-based
In short: (§2)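 MDA-MB-468 cells on slides treated with 5 μM prodrug or DMSO for 2 h, fixed in 4% paraformaldehyde, permeabilized with 0.5% Triton X-100, blocked in 3% BSA, stained with anti-pTyr705 Stat3 and Alexa Fluor 594 secondary; confocal imaging at fixed microscope settings.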

[5] = Cytotoxicity against human NCI-H1819 cells assessed as cell growth inhibition at 5 to 10 uM after 72 hrs by MTT assay; assay type: functional; in short: as §1
[6] = target: T1, Signal transducer and activator of transcription 3; test: Inhibition of SH2 domain of Stat3 in human MDA-MB-468 cells assessed as reduction of phosphorylated Stat3 level in cell nucleus at 5 uM after 2 hrs by fluorescence immunohistochemical analysis; assay type: cell-based; in short: as §2
[7] = Cytotoxicity against human H1299 cells assessed as cell growth inhibition at 5 to 10 uM after 72 hrs by MTT assay; assay type: functional, NCI-H1299; in short: as §1
[8] = target: T1, Signal transducer and activator of transcription 3; test: Inhibition of IL6-induced SH2 domain of Stat3 phosphorylation at Tyr705 in human HEY cells up to 10 uM treated 1.5 hrs before IL6 challenge measured after 30 mins by Western blotting; assay type: cell-based
In short: (§3)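 Hey, MeWo and A375 cells (3×10^5/well, RPMI1640, overnight, fresh medium) given increasing prodrug concentrations for 2 h, with IL-6 10 ng/mL during the final 30 min; pStat3 and total Stat3 by Western blot.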

[9] = target: T1, Signal transducer and activator of transcription 3; test: Inhibition of IL6-induced SH2 domain of Stat3 phosphorylation at Tyr705 in human MeWo cells up to 10 uM treated 1.5 hrs before IL6 challenge measured after 30 mins by Western blotting; assay type: cell-based; in short: as §3
[10] = target: T1, Signal transducer and activator of transcription 3; test: Inhibition of EGF-induced SH2 domain of Stat3 phosphorylation at Tyr705 in human MDA-MB-468 cells at 5 uM treated 1.5 hrs before EGF challenge measured after 30 mins by Western blotting; assay type: cell-based
In short: (§4)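 MDA-MB-468 cells pretreated 1.5 h with prodrug (5 μM), then EGF 100 ng/mL for 30 min; lysates split onto three PVDF blots probed for phospho/total Stat3, pSer473/total Akt, and phospho/total Stat5.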

[11] = target: Baculoviral IAP repeat-containing protein 5 (Homo sapiens) (UniProt O15392); test: Inhibition of survivin in human HCC-827 cells at 5 uM after up to 48 hrs by Western blotting; assay type: cell-based
[12] = target: RAC-alpha serine/threonine-protein kinase (Homo sapiens) (UniProt P31749); test: Inhibition of EGF-induced Akt phosphorylation at Ser473 in human MDA-MB-468 cells at 5 uM treated 1.5 hrs before EGF challenge measured after 30 mins by Western blotting; assay type: cell-based; in short: as §4
[13] = target: T2, Signal transducer and activator of transcription 1-alpha/beta (Homo sapiens) (UniProt P42224); test: Inhibition of IFN-gamma-induced Stat1 phosphorylation at Tyr701 in human MDA-MB-468 cells treated 1.5 hrs before IFN-gamma challenge measured after 30 mins by Western blotting; assay type: cell-based
T2 sequence (whole entry): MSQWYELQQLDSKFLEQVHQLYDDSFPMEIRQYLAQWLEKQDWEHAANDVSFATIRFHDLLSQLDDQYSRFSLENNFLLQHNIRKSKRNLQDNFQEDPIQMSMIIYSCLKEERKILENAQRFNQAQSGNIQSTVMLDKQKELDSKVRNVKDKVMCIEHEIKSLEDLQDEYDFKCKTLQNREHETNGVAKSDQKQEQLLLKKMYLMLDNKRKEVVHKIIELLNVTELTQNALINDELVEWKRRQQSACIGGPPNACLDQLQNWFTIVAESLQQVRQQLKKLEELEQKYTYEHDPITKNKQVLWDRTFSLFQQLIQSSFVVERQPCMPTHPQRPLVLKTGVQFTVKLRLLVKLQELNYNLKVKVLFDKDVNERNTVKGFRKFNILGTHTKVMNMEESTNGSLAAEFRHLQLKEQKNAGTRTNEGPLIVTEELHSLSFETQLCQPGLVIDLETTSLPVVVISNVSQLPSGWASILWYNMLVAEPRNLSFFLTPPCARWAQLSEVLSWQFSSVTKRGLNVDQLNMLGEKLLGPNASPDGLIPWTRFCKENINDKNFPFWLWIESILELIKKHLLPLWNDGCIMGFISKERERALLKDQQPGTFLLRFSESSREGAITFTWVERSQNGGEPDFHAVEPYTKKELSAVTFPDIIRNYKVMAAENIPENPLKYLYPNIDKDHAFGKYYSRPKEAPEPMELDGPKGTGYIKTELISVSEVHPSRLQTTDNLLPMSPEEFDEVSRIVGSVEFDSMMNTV
In short: (§5)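 MDA-MB-468 cells exposed to rising prodrug concentrations for 1.5 h, then interferon γ 25 ng/mL for 30 min; Western blot for pTyr701 and total Stat1.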

[14] = target: T2, Signal transducer and activator of transcription 1-alpha/beta (Homo sapiens); test: Inhibition of IFN-gamma-induced Stat1 phosphorylation at Tyr701 in human MDA-MB-468 cells at 5 uM treated 1.5 hrs before IFN-gamma challenge measured after 30 mins by Western blotting; assay type: cell-based; in short: as §5
[15] = target: T1, Signal transducer and activator of transcription 3; test: Inhibition of SH2 domain of Stat3 phosphorylation at Tyr705 in human HCC-827 cells at 5 uM after 10 mins by Western blotting; assay type: cell-based
In short: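 HCC-827 NSCLC cells treated with 5 μM prodrug and sampled over a time course from 10 min to 24 h; pStat3 by Western blot.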

[16] = target: Focal adhesion kinase 1 (Homo sapiens) (UniProt Q05397); test: Inhibition of constitutive FAK phosphorylation at Tyr861 in human MDA-MB-468 cells at 5 uM measured after 2 hrs by Western blotting
NCI-H520 = test: Cytotoxicity against human NCI-H520 cells assessed as cell growth inhibition at 5 to 10 uM after 72 hrs by MTT assay; assay type: functional; in short: as §1
[17] = target: T1, Signal transducer and activator of transcription 3; test: Inhibition of SH2 domain of Stat3 constitutive phosphorylation at Tyr705 in human MDA-MB-468 cells at 5 uM after 30 mins by Western blotting; assay type: cell-based
In short: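 MDA-MB-468 cells given a single 5 μM prodrug dose and harvested at set times; pTyr705 and total Stat3 by Western blot of 12 μg lysate protein on 8% SDS-PAGE.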

A-375 = test: Cytotoxicity against human A375 cells assessed as cell growth inhibition at 5 to 10 uM after 72 hrs by MTT assay; assay type: functional; in short: as §1

T1 sequence (P40763 whole entry, the tested form may be a part): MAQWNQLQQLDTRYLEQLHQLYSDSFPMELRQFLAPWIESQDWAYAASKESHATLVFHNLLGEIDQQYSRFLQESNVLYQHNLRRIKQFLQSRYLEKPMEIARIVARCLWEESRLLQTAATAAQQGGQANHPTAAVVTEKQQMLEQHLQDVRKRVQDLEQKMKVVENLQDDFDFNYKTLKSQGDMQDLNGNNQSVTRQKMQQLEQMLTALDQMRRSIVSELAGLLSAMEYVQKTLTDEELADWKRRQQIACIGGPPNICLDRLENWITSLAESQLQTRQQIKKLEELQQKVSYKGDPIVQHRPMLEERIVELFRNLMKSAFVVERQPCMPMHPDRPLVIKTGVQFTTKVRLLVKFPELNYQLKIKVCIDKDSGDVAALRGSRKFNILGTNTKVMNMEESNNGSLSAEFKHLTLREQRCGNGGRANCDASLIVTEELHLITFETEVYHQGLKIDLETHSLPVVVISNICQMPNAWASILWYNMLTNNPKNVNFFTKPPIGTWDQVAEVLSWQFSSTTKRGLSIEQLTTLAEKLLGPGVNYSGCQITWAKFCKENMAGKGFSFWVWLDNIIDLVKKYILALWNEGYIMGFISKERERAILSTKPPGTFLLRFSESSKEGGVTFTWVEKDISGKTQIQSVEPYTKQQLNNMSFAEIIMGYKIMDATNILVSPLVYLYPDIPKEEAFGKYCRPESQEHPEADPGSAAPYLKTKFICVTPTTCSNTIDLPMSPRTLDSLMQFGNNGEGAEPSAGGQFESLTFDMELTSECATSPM
Baculoviral IAP repeat-containing protein 5 (Homo sapiens), sequence (O15392 whole entry): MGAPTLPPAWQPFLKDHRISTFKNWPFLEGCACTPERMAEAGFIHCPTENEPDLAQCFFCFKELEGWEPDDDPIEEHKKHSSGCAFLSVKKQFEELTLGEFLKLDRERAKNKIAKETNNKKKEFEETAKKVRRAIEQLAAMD
Focal adhesion kinase 1 (Homo sapiens), sequence (Q05397 2-1052 limits assumed): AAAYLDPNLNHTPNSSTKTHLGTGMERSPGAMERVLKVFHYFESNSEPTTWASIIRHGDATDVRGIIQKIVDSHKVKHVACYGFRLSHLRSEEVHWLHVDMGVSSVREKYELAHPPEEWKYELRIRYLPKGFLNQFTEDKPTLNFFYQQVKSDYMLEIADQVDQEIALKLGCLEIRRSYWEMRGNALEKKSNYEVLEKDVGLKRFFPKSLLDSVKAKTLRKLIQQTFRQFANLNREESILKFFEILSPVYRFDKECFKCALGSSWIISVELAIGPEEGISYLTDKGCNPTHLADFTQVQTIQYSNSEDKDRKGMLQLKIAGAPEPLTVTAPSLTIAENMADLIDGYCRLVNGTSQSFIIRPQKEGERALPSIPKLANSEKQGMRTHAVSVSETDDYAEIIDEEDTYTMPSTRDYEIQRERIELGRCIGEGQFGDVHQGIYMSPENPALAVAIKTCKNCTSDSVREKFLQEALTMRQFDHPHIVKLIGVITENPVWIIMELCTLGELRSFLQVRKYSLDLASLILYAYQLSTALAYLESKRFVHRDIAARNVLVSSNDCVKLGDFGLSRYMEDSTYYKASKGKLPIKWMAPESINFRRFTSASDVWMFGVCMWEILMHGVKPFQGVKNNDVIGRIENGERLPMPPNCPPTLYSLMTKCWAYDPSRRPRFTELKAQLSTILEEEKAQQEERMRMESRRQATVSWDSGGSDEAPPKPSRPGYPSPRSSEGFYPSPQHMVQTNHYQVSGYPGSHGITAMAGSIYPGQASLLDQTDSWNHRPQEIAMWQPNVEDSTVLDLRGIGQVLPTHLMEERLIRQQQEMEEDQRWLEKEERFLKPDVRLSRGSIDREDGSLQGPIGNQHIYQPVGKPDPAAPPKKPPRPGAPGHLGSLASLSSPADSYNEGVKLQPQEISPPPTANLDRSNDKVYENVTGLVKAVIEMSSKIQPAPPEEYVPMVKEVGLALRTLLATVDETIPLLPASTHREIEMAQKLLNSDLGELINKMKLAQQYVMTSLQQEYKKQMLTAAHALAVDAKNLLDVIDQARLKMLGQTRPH
G1/S-specific cyclin-D1 (Homo sapiens), sequence (P24385 whole entry): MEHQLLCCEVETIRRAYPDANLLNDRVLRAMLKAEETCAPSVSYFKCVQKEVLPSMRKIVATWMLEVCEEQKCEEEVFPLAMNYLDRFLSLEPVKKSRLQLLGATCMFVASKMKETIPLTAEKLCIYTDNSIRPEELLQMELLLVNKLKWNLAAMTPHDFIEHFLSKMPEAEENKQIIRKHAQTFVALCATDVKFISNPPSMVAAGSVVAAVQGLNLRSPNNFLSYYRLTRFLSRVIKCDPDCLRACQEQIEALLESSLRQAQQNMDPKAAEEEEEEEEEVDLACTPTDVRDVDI
RAC-alpha serine/threonine-protein kinase (Homo sapiens), sequence (P31749 whole entry): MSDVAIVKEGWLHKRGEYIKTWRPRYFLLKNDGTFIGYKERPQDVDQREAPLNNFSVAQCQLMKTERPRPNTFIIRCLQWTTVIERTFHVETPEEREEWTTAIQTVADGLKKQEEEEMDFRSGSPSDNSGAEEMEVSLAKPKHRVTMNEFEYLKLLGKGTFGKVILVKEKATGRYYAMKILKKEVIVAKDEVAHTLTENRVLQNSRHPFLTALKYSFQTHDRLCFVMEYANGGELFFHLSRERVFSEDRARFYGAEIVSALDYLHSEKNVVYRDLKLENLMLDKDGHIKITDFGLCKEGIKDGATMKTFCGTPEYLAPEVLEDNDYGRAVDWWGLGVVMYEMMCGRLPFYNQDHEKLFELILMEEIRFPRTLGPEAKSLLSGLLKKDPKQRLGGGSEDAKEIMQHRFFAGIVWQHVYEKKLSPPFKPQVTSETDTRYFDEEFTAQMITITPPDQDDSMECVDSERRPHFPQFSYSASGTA

inhibition [2]: inactive
inhibition [4]: Active
inhibition [6]: Active
inhibition [8]: Active
inhibition [9]: Active
inhibition [10]: Active
inhibition [12]: inactive
inhibition [13]: Dose-dependent effect
inhibition [14]: Active
inhibition [15]: Active
inhibition [16]: inactive
inhibition [17]: Active
Compound: C/C(=C\C(=O)N[C@H]1CCc2cccc3c2N(C1=O)[C@H](C(=O)N[C@H](C)CCC(N)=O)C3)c1ccc(C(F)(F)P(=O)(OCOC(=O)C(C)(C)C)OCOC(=O)C(C)(C)C)cc1
inhibition [1]: Active
growth inhibition (GI) [3]: <20%
growth inhibition (GI) (MeWo): <20%
growth inhibition (GI) [5]: <20%
growth inhibition (GI) [7]: <20%
inhibition [11]: Active
growth inhibition (GI) (NCI-H520): <20%
growth inhibition (GI) (A-375): <20%
